The source made the active and inactive calls. The calls are words filed in the database; no cut-off is given here.
Assays:
[1] = biological target: T1, Toll-like receptor 4 (Homo sapiens, UniProt O00206); assay: Inhibition of LPS-induced TLR4 activation in human whole blood assessed as inhibition of IL-8 release preincubated for 5 to 10 mins
Summary of the method: (§1)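 Fresh human blood anticoagulated with lepirudin, preincubated with compound 5–10 min at 37 °C, then stimulated with 100 ng/mL ultrapure E. coli 0111:B4 LPS, rotating 2 h at 37 °C. Stopped with EDTA 10 mM final; plasma TNF-α, IL-8 and IL-6 measured by singleplex Bio-plex, expressed as % of LPS without inhibitor. n = 3 or 9, paired two-sided t-test.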

[2] = biological target: T1, Toll-like receptor 4; assay: Inhibition of LPS-induced TLR4 activation in human whole blood assessed as inhibition of TNFalpha release preincubated for 5 to 10 mins; summary of the method: as §1
[3] = biological target: T1, Toll-like receptor 4; assay: Inhibition of LPS-induced TLR4 activation in human whole blood assessed as inhibition of IL-8 release at 500 uM preincubated for 5 to 10 mins; summary of the method: as §1
[4] = biological target: T1, Toll-like receptor 4; assay: Inhibition of LPS-induced TLR4 activation in human whole blood assessed as inhibition of TNFalpha release at 500 uM preincubated for 5 to 10 mins; summary of the method: as §1
[5] = biological target: T1, Toll-like receptor 4; assay: Inhibition of LPS-induced TLR4 activation in human whole blood assessed as inhibition of IL-6 release at 500 uM preincubated for 5 to 10 mins; summary of the method: as §1
[6] = biological target: T1, Toll-like receptor 4; assay: Inhibition of LPS-induced TLR4 activation in human whole blood assessed as inhibition of IL-6 release at 250 uM preincubated for 5 to 10 mins; summary of the method: as §1
[7] = biological target: T1, Toll-like receptor 4; assay: Inhibition of LPS-induced TLR4 activation in human whole blood assessed as reduction in plasma IL-8 level at 250 uM preincubated for 5 to 10 mins; summary of the method: as §1
[8] = biological target: T1, Toll-like receptor 4; assay: Inhibition of LPS-induced TLR4 activation in human whole blood assessed as reduction in plasma IL-6 level at 250 uM preincubated for 5 to 10 mins; summary of the method: as §1
[9] = Octanol/water distribution coefficient, log D of the compound at pH 7.4; assay type: physicochemical
Summary of the method: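 Octanol/water distribution measured at pH 7.4.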

[10] = tested on: MDCK; assay: Permeability across apical to basolateral side of MDCK cells expressing MDR1 at 5 uM; assay type: ADME, cell-based, Canis lupus familiaris; settings: dog
Summary of the method: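 MDR1-MDCK monolayer; transport measured in apical-to-basolateral and basolateral-to-apical directions at 5 µM.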

[11] = tested on: Liver microsomes; assay: Intrinsic clearance in human liver microsomes at 1 uM after 60 mins by LC-MS/MS analysis; assay type: ADME, Microsome; settings: 1 h
Summary of the method: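 1 µM in <0.25% DMSO, 37 °C, human liver microsomes 0.5 mg/mL protein, started with cofactors. Time points 0, 10, 20, 30 and 60 min; NADPH addition confirmed by fluorimetry. LC-MS/MS peak-area ratio to internal standard; CLint = k/P.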

[12] = tested on: Liver; assay: Intrinsic clearance in human liver S9 fractions at 1 uM after 60 mins by LC-MS/MS analysis; assay type: ADME, subcellular, S9 fraction; settings: s9, 1 h
Summary of the method: (§2)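 1 µM in <0.25% DMSO, 37 °C, pooled rat or human S9 at 1 mg/mL, with 1 mM each of NADPH, UDPGA, PAPS and GSH. Sampled at 0, 10, 20, 30 and 60 min; peak-area ratio to internal standard by LC-MS/MS without a standard curve. CLint = k/P.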

[13] = tested on: Liver; assay: Intrinsic clearance in rat liver S9 fractions at 1 uM after 60 mins by LC-MS/MS analysis; assay type: ADME, subcellular, S9 fraction; settings: s9, 1 h; summary of the method: as §2
[14] = biological target: Cytochrome P450 2C9 (Homo sapiens, UniProt P11712); assay: Inhibition of CYP2C9 in human liver microsomes using diclofenac as probe; assay type: ADME, Microsome
[15] = biological target: Cytochrome P450 2C19 (Homo sapiens, UniProt P33261); assay: Inhibition of CYP2C19 in human liver microsomes using S-mephenytoin as probe; assay type: ADME, Microsome
[16] = biological target: Cytochrome P450 2D6 (Homo sapiens, UniProt P10635); assay: Inhibition of CYP2D6 in human liver microsomes using bufuralol as probe; assay type: ADME, Microsome
[17] = biological target: RAC-alpha serine/threonine-protein kinase (Homo sapiens) (UniProt P31749); assay: Inhibition of AKT1 at 28 uM by luciferase fragment complementation assay
[18] = biological target: Calcium/calmodulin-dependent protein kinase type 1 (Homo sapiens) (UniProt Q14012); assay: Inhibition of CAMK1 at 28 uM by luciferase fragment complementation assay
[19] = biological target: Discoidin domain-containing receptor 2 (Homo sapiens) (UniProt Q16832); assay: Inhibition of DDR2 at 28 uM by luciferase fragment complementation assay
[20] = biological target: Glycogen synthase kinase-3 alpha (Homo sapiens) (UniProt P49840); assay: Inhibition of GSK3alpha at 28 uM by luciferase fragment complementation assay
[21] = biological target: Mitogen-activated protein kinase 1 (Homo sapiens) (UniProt P28482); assay: Inhibition of MAPK1 at 28 uM by luciferase fragment complementation assay
[22] = biological target: Hepatocyte growth factor receptor (Homo sapiens) (UniProt P08581); assay: Inhibition of MET at 28 uM by luciferase fragment complementation assay
[23] = biological target: Serine/threonine-protein kinase PAK 1 (Homo sapiens) (UniProt Q13153); assay: Inhibition of PAK1 at 28 uM by luciferase fragment complementation assay
[24] = biological target: Platelet-derived growth factor receptor beta (Homo sapiens) (UniProt P09619); assay: Inhibition of PDGFRB at 28 uM by luciferase fragment complementation assay
[25] = biological target: Serine/threonine-protein kinase pim-1 (Homo sapiens) (UniProt P11309); assay: Inhibition of PIM1 at 28 uM by luciferase fragment complementation assay
[26] = biological target: Proto-oncogene tyrosine-protein kinase Src (Homo sapiens) (UniProt P12931); assay: Inhibition of SRC at 28 uM by luciferase fragment complementation assay
[27] = tested on: Blood; assay: Cytotoxicity against human whole blood assessed as hemolysis at 1 mM; assay type: tissue-based; settings: 1000 µM
Summary of the method: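 Human whole blood anticoagulated with lepirudin, exposed to compound at up to 1 mM; hemolysis checked.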

T1 sequence (O00206 whole entry): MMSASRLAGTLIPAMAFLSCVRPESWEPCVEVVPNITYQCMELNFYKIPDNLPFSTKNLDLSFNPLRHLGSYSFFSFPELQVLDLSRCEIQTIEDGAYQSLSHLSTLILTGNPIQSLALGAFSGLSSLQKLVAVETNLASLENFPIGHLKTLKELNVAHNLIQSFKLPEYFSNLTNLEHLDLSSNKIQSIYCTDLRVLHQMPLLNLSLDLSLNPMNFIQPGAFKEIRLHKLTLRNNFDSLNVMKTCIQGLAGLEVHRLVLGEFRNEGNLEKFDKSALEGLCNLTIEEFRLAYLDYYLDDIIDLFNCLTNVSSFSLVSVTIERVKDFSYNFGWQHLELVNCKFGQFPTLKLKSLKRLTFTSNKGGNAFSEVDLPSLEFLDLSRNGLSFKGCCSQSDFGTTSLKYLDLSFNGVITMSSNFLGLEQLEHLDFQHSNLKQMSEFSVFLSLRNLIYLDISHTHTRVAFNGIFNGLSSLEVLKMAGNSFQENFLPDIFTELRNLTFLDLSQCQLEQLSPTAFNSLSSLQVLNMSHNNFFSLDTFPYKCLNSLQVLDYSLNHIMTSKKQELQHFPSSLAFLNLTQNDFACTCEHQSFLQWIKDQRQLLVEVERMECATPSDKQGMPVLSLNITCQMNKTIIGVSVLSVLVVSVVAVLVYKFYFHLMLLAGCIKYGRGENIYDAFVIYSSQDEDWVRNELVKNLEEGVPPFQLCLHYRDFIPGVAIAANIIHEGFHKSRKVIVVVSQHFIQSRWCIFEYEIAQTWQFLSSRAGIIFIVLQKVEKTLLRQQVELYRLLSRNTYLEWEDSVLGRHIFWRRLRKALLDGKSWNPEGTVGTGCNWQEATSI
Chain of Mitogen-activated protein kinase 1 (Homo sapiens) (P28482 whole entry, the tested form may be a part): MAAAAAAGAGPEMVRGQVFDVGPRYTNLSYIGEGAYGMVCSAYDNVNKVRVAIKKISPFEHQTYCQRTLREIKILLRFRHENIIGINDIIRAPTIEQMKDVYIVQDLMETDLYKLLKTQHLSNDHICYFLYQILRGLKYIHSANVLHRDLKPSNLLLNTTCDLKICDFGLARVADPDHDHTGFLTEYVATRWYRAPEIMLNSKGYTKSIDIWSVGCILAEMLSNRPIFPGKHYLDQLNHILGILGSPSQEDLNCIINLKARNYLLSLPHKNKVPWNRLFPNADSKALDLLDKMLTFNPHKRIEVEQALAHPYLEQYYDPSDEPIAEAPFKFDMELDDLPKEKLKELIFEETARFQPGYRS
Chain of Cytochrome P450 2D6 (P10635 whole entry, the tested form may be a part): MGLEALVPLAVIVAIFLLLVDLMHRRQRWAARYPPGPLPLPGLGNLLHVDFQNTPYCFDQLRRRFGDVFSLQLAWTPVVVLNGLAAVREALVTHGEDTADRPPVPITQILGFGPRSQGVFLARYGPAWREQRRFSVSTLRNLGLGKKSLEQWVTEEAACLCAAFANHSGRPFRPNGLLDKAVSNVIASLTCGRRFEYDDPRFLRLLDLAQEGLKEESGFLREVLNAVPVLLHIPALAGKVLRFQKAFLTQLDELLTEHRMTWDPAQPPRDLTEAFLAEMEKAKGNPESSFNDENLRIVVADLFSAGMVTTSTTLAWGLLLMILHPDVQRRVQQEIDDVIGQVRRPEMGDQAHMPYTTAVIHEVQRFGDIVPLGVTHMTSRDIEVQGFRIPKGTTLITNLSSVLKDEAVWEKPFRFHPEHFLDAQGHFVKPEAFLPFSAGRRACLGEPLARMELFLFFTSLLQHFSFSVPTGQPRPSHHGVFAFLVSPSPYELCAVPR
Chain of Calcium/calmodulin-dependent protein kinase type 1 (Homo sapiens) (Q14012 whole entry, looked up, the tested form may be a part): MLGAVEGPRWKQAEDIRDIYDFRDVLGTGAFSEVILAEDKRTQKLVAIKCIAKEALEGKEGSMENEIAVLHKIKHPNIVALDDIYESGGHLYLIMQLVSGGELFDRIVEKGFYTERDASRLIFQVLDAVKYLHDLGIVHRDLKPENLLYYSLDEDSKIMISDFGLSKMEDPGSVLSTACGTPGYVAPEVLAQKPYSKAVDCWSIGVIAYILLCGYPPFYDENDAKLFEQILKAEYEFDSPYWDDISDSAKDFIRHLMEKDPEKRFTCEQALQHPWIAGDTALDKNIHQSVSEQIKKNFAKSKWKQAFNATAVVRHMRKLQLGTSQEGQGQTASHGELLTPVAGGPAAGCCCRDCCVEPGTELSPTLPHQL
Chain of Hepatocyte growth factor receptor (Homo sapiens) (P08581 whole entry, the tested form may be a part): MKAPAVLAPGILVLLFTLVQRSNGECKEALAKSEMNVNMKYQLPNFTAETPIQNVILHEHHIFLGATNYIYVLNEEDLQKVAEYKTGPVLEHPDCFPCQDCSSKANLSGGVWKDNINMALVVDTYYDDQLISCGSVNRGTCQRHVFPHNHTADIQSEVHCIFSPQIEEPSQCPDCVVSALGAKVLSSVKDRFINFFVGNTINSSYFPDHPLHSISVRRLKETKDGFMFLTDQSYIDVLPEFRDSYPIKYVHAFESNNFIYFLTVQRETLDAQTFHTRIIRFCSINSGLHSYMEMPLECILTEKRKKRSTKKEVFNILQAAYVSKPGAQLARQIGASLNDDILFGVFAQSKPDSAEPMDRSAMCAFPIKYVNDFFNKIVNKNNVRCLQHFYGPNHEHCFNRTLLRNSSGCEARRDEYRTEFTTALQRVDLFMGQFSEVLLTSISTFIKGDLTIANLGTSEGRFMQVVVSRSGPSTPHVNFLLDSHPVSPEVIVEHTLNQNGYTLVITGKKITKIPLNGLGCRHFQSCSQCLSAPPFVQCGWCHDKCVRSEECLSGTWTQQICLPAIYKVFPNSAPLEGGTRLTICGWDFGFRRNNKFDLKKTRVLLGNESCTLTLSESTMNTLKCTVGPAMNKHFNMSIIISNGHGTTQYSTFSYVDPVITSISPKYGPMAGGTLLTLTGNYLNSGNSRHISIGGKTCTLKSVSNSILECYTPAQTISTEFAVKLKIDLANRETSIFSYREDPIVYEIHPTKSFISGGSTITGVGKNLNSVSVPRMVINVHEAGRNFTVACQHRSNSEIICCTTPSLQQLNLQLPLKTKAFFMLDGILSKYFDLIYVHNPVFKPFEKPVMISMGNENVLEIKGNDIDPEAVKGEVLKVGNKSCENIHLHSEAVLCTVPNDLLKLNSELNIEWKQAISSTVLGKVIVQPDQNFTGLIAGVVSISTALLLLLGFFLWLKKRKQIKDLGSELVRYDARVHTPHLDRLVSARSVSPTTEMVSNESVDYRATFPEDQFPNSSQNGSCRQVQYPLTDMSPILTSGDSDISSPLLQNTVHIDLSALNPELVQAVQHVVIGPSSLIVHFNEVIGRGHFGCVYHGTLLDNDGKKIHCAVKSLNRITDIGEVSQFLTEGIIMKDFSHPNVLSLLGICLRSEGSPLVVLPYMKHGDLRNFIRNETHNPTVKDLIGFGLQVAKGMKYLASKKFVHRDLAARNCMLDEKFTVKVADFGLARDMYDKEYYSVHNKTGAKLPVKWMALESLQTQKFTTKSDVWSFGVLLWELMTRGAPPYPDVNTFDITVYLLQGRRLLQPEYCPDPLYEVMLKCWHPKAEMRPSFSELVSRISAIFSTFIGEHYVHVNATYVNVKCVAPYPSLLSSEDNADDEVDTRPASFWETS
Chain of Discoidin domain-containing receptor 2 (Homo sapiens) (Q16832 whole entry, the tested form may be a part): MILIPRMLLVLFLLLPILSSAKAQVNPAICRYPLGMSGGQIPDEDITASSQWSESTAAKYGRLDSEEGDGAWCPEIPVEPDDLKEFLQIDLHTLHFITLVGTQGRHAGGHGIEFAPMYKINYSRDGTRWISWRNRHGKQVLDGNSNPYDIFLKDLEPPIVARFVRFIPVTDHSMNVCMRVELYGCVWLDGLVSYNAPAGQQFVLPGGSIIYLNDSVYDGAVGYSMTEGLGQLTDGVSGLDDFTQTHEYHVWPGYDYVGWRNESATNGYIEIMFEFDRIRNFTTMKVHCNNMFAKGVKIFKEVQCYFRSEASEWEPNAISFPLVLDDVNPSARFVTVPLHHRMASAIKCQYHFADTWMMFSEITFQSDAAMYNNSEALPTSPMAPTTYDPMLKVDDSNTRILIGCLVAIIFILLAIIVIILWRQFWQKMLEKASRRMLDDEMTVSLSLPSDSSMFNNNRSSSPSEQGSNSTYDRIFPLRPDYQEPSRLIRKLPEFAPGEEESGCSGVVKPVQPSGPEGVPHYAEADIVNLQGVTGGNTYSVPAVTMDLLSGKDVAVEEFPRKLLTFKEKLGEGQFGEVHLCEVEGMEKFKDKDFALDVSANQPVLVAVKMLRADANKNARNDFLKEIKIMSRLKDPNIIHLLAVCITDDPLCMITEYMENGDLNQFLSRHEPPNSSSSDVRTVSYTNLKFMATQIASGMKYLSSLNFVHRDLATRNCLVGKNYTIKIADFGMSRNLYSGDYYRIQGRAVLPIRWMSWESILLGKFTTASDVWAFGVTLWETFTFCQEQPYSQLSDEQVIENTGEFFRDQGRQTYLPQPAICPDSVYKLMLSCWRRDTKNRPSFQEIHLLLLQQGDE
Chain of RAC-alpha serine/threonine-protein kinase (Homo sapiens) (P31749 whole entry, the tested form may be a part): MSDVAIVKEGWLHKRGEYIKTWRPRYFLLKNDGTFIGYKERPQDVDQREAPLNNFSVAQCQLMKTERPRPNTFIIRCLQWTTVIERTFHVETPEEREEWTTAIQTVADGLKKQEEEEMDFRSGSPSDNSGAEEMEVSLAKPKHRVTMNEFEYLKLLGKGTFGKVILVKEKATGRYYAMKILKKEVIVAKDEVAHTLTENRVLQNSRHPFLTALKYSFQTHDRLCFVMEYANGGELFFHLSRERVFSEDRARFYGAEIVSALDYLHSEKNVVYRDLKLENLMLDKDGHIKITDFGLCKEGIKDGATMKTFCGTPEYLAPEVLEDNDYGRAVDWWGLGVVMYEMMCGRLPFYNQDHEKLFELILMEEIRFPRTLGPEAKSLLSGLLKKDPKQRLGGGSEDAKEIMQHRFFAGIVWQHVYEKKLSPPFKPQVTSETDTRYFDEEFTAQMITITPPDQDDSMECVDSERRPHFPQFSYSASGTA

CCOc1ccc(OCC(O)CN(C)Cc2c(C)nn(Cc3ccccc3Cl)c2C)cc1 (racemic)
IC50 [1]: 111 µM | inhibition [1]: Dose-dependent effect | IC50 [2]: 316 µM | inhibition [2]: Dose-dependent effect | inhibition [3]: Active | inhibition [4]: Active | inhibition [5]: Active | inhibition [6]: inactive | inhibition [7]: 65% | inhibition [8]: 50% | logD [9]: 3.36 | permeability [10]: permeable | CL [11]: > 700 µL/min/mg | CL [12]: 300 µL/min/mg | CL [13]: > 350 µL/min/mg | IC50 [14]: 43 µM | IC50 [15]: 20 µM | IC50 [16]: 32 µM | inhibition [17]: ≤ 27% | inhibition [18]: ≤ 27% | inhibition [19]: ≤ 27% | inhibition [20]: ≤ 27% | inhibition [21]: ≤ 27% | inhibition [22]: ≤ 27% | inhibition [23]: ≤ 27% | inhibition [24]: ≤ 27% | inhibition [25]: ≤ 27% | inhibition [26]: ≤ 27% | Activity [27]: Non-toxic
